Measurements taken from the M2OR odorant receptor database.
Positions count from the first letter of the chain named.

Experiments:
Conditions in all cases: stereoisomer not certain
[1] = target: OR4C13 (Homo sapiens) (UniProt Q8NGP0)
Method in brief: (§1)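 Each entry records the cell line, G-protein, co-transfected protein and tags used. Methods varied with the source, often transient luciferase assays in mammalian cell lines. A receptor–molecule pair is called responsive (active) if the original authors judged its signal statistically different from baseline and non-responsive (inactive) otherwise.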

[2] = target: OR4C15 (Homo sapiens) (UniProt Q8NGM1)
Chain of OR4C15 (Homo sapiens) (Q8NGM1 whole entry): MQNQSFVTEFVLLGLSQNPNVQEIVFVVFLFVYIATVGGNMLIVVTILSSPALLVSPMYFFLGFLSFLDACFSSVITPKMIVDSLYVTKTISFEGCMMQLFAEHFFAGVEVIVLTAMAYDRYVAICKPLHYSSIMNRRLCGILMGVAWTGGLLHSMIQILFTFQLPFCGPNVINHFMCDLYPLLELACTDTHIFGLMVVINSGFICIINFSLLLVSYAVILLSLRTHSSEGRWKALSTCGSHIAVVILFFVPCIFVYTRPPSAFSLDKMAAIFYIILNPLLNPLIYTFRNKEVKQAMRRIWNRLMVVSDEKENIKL
Method in brief: as §1

[3] = target: T1, OR4C16 (Homo sapiens) (UniProt Q8NGL9)
T1 sequence (whole entry): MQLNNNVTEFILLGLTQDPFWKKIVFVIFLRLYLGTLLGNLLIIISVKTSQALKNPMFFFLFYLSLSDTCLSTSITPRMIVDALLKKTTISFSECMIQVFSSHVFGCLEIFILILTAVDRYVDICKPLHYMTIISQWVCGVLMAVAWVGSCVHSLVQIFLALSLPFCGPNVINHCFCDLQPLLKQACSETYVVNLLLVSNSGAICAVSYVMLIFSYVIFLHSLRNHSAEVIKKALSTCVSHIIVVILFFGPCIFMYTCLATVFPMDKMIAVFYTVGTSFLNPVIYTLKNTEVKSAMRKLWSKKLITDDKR
Method in brief: as §1

[4] = target: OR4C3 (Homo sapiens) (UniProt Q8NH37)
Chain of OR4C3 (Homo sapiens) (Q8NH37 whole entry): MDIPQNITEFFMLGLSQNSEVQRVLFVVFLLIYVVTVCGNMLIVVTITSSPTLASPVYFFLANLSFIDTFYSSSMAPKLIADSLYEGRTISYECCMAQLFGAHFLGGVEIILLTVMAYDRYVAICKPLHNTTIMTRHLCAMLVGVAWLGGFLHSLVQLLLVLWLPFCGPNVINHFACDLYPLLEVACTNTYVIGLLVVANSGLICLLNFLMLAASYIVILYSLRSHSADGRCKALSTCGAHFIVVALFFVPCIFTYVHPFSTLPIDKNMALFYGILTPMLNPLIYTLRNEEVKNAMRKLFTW
Method in brief: as §1

[5] = target: T2, OR4C45 (Homo sapiens) (UniProt A6NMZ5)
T2 sequence (whole entry): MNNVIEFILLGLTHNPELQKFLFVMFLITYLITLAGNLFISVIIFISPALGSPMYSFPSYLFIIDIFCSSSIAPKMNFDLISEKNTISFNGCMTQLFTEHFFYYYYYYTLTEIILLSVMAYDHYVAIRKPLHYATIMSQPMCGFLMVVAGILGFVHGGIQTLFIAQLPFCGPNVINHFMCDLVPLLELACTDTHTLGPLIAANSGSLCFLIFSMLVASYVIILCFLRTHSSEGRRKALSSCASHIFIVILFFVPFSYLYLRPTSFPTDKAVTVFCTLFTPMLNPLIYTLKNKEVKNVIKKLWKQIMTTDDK
Method in brief: as §1

[6] = target: OR4C46 (Homo sapiens) (UniProt A6NHA9)
Chain of OR4C46 (Homo sapiens) (A6NHA9 whole entry): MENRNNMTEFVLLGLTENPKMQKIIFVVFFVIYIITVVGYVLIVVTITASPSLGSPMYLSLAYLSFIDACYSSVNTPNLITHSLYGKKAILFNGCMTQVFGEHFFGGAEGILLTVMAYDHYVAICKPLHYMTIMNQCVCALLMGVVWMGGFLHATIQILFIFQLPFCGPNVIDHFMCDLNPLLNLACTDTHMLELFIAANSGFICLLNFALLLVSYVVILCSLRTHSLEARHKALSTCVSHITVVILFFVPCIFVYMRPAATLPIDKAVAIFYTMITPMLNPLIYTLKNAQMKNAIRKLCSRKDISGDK
Method in brief: as §1

[7] = target: OR4C5 (Homo sapiens) (UniProt Q8NGB2)
Chain of OR4C5 (Homo sapiens) (Q8NGB2 whole entry): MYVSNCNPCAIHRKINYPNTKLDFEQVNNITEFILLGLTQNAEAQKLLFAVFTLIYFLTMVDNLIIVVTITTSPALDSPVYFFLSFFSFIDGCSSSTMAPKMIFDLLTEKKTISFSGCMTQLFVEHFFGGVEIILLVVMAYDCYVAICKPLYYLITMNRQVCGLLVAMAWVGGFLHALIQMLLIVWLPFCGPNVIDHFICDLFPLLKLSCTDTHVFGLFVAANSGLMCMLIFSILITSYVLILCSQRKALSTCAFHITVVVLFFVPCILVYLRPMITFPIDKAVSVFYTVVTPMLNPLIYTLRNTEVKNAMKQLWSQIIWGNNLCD
Method in brief: as §1

[8] = target: OR4C6 (Homo sapiens) (UniProt Q8NH72)
Chain of OR4C6 (Homo sapiens) (Q8NH72 whole entry): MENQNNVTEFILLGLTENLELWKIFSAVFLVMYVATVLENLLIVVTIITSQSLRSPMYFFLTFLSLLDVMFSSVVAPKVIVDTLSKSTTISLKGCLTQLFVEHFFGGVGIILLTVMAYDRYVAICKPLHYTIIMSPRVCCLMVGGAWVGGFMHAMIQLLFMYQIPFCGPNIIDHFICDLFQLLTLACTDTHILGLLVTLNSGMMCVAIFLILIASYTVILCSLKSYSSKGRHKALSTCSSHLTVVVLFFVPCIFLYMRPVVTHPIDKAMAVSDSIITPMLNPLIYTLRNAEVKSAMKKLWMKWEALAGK
Method in brief: as §1

[9] = target: OR4D1 (Homo sapiens) (UniProt Q15615)
Method in brief: as §1

[10] = target: OR4D10 (Homo sapiens) (UniProt Q8NGI6)
Chain of OR4D10 (Homo sapiens) (Q8NGI6 whole entry): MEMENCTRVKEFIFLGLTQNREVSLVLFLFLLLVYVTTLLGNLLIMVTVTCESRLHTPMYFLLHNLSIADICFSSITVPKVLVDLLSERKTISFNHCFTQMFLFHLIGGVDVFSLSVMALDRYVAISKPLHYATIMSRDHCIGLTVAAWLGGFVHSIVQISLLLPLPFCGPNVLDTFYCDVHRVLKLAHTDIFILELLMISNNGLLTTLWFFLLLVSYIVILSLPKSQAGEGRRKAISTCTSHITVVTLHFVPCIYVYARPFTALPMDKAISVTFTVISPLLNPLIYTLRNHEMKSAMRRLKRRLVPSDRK
Method in brief: as §1

[11] = target: OR4D11 (Homo sapiens) (UniProt Q8NGI4)
Chain of OR4D11 (Homo sapiens) (Q8NGI4 whole entry): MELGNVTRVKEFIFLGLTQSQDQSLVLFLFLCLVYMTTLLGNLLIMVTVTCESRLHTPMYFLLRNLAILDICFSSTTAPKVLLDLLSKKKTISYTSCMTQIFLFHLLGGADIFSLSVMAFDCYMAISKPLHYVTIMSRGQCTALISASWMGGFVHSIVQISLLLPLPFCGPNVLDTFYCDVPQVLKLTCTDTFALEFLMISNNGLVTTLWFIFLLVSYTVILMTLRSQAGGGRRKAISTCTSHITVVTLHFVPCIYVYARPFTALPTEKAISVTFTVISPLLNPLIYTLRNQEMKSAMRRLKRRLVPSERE
Method in brief: as §1

[12] = target: OR4D2 (Homo sapiens) (UniProt P58180)
Chain of OR4D2 (Homo sapiens) (P58180 whole entry): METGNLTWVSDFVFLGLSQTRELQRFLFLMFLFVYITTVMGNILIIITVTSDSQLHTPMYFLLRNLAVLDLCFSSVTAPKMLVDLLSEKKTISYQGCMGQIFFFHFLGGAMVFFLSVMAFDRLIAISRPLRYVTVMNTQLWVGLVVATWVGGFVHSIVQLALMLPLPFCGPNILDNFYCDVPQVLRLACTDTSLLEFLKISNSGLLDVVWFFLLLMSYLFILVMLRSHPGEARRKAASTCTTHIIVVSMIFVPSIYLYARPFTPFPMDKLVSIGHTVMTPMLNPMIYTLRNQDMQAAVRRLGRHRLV
Method in brief: as §1

[13] = system: OR4C3
Chain of OR4C3 (as listed by the source): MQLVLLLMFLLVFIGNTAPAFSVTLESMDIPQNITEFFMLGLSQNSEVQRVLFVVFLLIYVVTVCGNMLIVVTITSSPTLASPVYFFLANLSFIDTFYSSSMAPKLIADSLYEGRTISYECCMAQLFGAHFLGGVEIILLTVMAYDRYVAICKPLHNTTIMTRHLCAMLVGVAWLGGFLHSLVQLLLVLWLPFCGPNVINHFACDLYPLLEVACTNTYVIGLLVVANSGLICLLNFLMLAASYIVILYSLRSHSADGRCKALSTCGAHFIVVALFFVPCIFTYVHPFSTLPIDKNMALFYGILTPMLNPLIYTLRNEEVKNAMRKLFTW
Method in brief: as §1

[14] = target: OR4C45 (Homo sapiens) (UniProt A6NMZ5); remark: listed apart in the source
Method in brief: as §1
Target sequence in this assay (A6NMZ5 whole entry): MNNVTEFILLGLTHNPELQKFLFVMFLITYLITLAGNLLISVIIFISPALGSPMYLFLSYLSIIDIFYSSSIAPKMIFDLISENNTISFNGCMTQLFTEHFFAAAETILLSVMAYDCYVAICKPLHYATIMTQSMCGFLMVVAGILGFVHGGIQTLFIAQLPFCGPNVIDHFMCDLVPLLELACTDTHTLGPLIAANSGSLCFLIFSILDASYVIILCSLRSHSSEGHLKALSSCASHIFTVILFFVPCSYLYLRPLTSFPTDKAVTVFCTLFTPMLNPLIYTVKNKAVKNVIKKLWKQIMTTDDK

[15] = system: T3, OR4CB P8T
T3 sequence (whole entry): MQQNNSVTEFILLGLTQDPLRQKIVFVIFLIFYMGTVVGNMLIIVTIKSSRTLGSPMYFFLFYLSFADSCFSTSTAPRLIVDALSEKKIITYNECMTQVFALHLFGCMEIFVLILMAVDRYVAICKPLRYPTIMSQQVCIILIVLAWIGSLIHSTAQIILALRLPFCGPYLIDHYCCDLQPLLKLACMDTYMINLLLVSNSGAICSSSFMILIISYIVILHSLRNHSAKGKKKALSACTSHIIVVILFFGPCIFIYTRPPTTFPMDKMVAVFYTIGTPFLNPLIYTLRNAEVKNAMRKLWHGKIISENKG
Method in brief: as §1

[16] = system: OR4CC
Chain of OR4CC (as listed by the source): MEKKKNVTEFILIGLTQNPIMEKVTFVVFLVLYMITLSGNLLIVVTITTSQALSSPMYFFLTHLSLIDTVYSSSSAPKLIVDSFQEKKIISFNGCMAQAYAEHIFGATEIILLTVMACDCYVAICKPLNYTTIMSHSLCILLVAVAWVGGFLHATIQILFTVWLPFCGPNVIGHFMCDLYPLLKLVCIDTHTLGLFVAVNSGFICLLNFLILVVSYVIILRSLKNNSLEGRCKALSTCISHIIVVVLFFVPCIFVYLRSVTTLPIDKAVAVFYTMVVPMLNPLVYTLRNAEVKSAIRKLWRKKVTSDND
Method in brief: as §1

[17] = system: OR4CD V133I
Chain of OR4CD V133I (as listed by the source, stated change not applied): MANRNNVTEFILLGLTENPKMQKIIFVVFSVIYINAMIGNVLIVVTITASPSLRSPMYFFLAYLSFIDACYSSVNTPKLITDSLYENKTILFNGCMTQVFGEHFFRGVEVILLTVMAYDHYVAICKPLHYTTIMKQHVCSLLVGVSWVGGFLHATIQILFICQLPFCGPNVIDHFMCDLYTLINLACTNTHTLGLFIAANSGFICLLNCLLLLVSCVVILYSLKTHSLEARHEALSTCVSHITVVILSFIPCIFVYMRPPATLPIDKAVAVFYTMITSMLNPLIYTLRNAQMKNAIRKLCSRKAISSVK
Method in brief: as §1

[18] = system: OR4CF
Chain of OR4CF (as listed by the source): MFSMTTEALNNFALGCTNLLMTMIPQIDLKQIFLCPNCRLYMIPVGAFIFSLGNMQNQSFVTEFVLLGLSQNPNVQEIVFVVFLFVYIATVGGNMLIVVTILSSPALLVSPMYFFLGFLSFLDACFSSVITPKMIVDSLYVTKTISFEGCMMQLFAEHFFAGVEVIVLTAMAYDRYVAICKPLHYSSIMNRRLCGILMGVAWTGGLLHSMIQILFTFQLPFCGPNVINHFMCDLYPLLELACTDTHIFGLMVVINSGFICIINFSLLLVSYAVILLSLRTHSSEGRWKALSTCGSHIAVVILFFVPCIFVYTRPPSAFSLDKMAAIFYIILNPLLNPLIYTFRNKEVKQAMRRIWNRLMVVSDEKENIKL
Method in brief: as §1

[19] = system: T4, OR4CG T76A
T4 sequence (whole entry): T1 sequence (whole entry) with T76A
Method in brief: as §1

[20] = system: OR4D1
Chain of OR4D1 (as listed by the source): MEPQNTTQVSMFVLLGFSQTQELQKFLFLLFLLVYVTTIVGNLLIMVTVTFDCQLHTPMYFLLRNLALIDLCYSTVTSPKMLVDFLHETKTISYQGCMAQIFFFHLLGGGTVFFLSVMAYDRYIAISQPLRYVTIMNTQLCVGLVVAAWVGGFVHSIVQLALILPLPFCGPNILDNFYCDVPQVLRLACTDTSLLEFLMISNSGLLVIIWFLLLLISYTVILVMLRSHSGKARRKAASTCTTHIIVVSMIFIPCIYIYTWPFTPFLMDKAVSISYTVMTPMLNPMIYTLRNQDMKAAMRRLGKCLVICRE
Method in brief: as §1

Measured: odorant receptor agonist call

Chain of OR4C13 (Homo sapiens) (Q8NGP0 whole entry): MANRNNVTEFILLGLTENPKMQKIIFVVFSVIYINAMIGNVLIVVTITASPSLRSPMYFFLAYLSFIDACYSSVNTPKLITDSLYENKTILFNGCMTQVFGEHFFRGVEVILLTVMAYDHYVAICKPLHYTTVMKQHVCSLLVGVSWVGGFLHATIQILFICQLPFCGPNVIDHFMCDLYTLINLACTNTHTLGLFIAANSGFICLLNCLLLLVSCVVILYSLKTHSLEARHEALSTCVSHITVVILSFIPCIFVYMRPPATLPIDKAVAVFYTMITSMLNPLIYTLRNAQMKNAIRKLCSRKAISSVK

CC(=O)c1c(C)c([N+](=O)[O-])c(C(C)(C)C)c([N+](=O)[O-])c1C
not listed: [13] | [14] | [15] | [16] | [17] | [18] | [19] | [20]
inactive: all other assays above

CCCCC(S)C(C)CO (stereo unspecified)
not listed: [13] | [14] | [15] | [16] | [17] | [18] | [19] | [20]
inactive: all other assays above

CC1=NC(C)C(C)S1 (stereo unspecified)
not listed: [2] | [4] | [5]
inactive: all other assays above

CCC1OC(C)=C(O)C1=O (stereo unspecified)
not listed: [2] | [4] | [5]
inactive: all other assays above

CC(CO)CS (stereo unspecified)
not listed: [13] | [14] | [15] | [16] | [17] | [18] | [19] | [20]
inactive: all other assays above

CC1CCCCCCCCCCCCC(=O)C1 (stereo unspecified)
not listed: [13] | [14] | [15] | [16] | [17] | [18] | [19] | [20]
inactive: all other assays above

Cc1cnc(C)c(C)n1
not listed: [2] | [4] | [5]
inactive: all other assays above

CC1=C(O)C(=O)C(C)O1 (stereo unspecified)
not listed: [2] | [4] | [5]
inactive: all other assays above

CC(C)=CCCC(C)=CCO
inactive: [13]

CCC(S)C(C)CO (stereo unspecified)
not listed: [13] | [14] | [15] | [16] | [17] | [18] | [19] | [20]
inactive: all other assays above

CCCC(S)CCOC(C)=O (stereo unspecified)
not listed: [2] | [4] | [5]
inactive: all other assays above

CCCCCCC=CCCC=O
not listed: [13] | [14] | [18]
inactive: all other assays above

CC1=C(O)C(=O)OC1C (stereo unspecified)
not listed: [2] | [4] | [5]
inactive: all other assays above

CCCCCC(S)C(C)CO (stereo unspecified)
not listed: [13] | [14] | [15] | [16] | [17] | [18] | [19] | [20]
inactive: all other assays above

CCCCCC(=O)C(C)C(C)=O (stereo unspecified)
not listed: [13] | [14] | [15] | [16] | [17] | [18] | [19] | [20]
inactive: all other assays above

CCC1OC(=O)C(O)=C1C (stereo unspecified)
not listed: [2] | [4] | [5]
inactive: all other assays above
